In one series the test system is HeLa 229. Description: Cytotoxicity against human HeLa 229 cells assessed as reduction in cell viability at 50 ug/ml after 24 hrs by CCK-8 assay. It counts as cell-based. The note with it: hela 229, 24 h. The method, boiled down:
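HeLa 229 and HaCaT cells in DMEM with 10% FBS and 1% penicillin/streptomycin, 37 °C, 5% CO2, seeded at 5000 cells/well. Next day treated with 50 μg/mL in triplicate, with matching DMSO controls. After 24 h, CCK-8 added for 2 h; corrected absorbance read at 450 nm.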

The next series relates to Pseudomonas aeruginosa. Description: Antibacterial activity against Pseudomonas aeruginosa ATCC 27853 assessed as bacterial growth inhibition at 32 ug/ml measured after 16 hrs by broth microdilution method. It counts as functional, organism-based.
A short description of series [1]: Activation of recombinant human C-terminal 6xHis-tagged ClpP expressed in Escherichia coli assessed as induction of casein degradation at 0.1 to 1 uM using FITC-labelled casein as substrate pretreated with enzyme for 30 mins followed by substrate addition and measured every 3 mins for 3 hrs in absence of AAA+ chaperone by fluorescence based tecan-plate reader assay. The essentials: (§1)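 Recombinant C-terminal His6-tagged ClpP, expressed in a clpAPX-null E. coli strain and purified (mammalian ClpP without mitochondrial signal, codon-optimized). ClpP at 1 or 0.1 μM (E. coli), 1 μM (human, mouse) or 6 μM (chlamydial ClpP1 and ClpP2) preincubated with compound or DMSO, 30 min, 32 °C, in HEPES pH 7.6/KCl/MgCl2/DTT/glycerol buffer. 20 μM FITC-casein then added. Fluorescence (ex 490/em 525 nm) read every 3 min for 3 h. At least three runs on at least two protein preparations.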

Series [2] deals with Chlamydia trachomatis. Description: Anti-chlamydial activity against Chlamydia trachomatis Serovar LGV-L2 infected in Hep2 cells assessed as inhibition of chlamydial inclusion at 50 ug/ml treated at 8 hrs post infection and measured at 24 hrs post-infection by immunofluorescence assay. The series is classed as functional, organism-based. The method, boiled down:
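HEp-2 cells infected with C. trachomatis serovar L2. Compounds at 50 μg/mL added 8 hpi; inclusion number and size assessed by immunofluorescence at 24 hpi against untreated cells. Cell morphology and viability checked by phase-contrast microscopy.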

For series [3], the system named is Chlamydia trachomatis. Put plainly: Activation of recombinant Chlamydia trachomatis Serovar LGV-L2 C-terminal 6xhis-tagged ClpP2 expressed in Escherichia coli assessed as induction of casein degradation at 0.1 to 1 uM using FITC-labelled casein as substrate pretreated with enzyme for 30 mins followed by substrate addition and measured every 3 mins for 3 hrs in absence of AAA+ chaperone by fluorescence based tecan-plate reader assay. The method, boiled down:
as §1

The next series deals with Klebsiella pneumoniae. Description: Antibacterial activity against Klebsiella pneumoniae ATCC 700603 assessed as bacterial growth inhibition at 32 ug/ml measured after 16 hrs by broth microdilution method. The series is classed as functional, organism-based.
For another series, the system named is Escherichia coli. Description: Antibacterial activity against Escherichia coli K12 assessed as bacterial death up to 256 ug/ml measured after 16 hrs by broth microdilution method. The series is classed as functional, organism-based. The note with it: K-12. The method, boiled down: (§2)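 Broth microdilution in Mueller Hinton broth, triplicate. Direct colony suspension at 1.5 x 10^8 CFU/mL diluted to ~10^5 CFU/mL. Serial dilutions made from DMSO stocks at 1 mg/mL; vancomycin positive control, blank medium negative control. Incubated 16 h at optimum temperature. MIC is the lowest concentration without visible growth at 600 nm; mean of triplicate determinations.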

In series [4] the test system is Staphylococcus aureus. Put plainly: Antibacterial activity against Staphylococcus aureus JE2 assessed as bacterial death up to 256 ug/ml measured after 16 hrs by broth microdilution method. The series is classed as functional, organism-based. The essentials: as §2
The nature of series [5]: Mutagenicity in Drosophila melanogaster somatic cells assessed as frequency of clone formation in ST crosses at 0.25 to 1 mM by SMART assay. It counts as ADME. The conditions noted are these: 1000 µM. The essentials:
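Drosophila SMART wing-spot assay, ST and HB crosses. Third-instar larvae (72 ± 4 h) placed on hydrated instant mashed potato medium containing compound at 0.25, 0.5 or 1.0 mM final. Negative control: water with 1% Tween-80 and 3% ethanol. Statistics by Frei and Würgler two-sided U test, P≤0.05.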

A further series concerns Cryptococcus neoformans. Description: Antifungal activity against Cryptococcus neoformans var. grubii H99 ATCC […] as fungal growth inhibition at 32 ug/ml measured after 16 hrs by broth microdilution method. It counts as functional, organism-based. The conditions noted are these: var. grubii H99 ATCC 208821.
Series [6] can be described thus: Half life in human liver microsomes at 1 ug/ml measured up to 60 mins by LC-MS/MS analysis. The series is classed as ADME, Microsome. The note with it: microsomes, 1 h. The essentials: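 Human liver microsomes (1.0 mg/mL protein) in 100 mM phosphate pH 7.4 with 10 mM MgCl2 and 2 mM NADPH, preincubated 10 min at 37 °C. Reaction started with compound at 1 μg/mL. Sampled at 0, 5, 15, 20, 30, 45 and 60 min and quenched in methanol with internal standard. Controls: no NADPH (negative), testosterone (positive). Analysed by LC-MS/MS, triplicate.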

Another series has as its system Candida albicans. Description: Antifungal activity against Candida albicans ATCC 90028 assessed as fungal growth inhibition at 32 ug/ml measured after 16 hrs by broth microdilution method. It counts as functional, organism-based.
In series [7] the test system is Chlamydia trachomatis. Description: Activation of recombinant Chlamydia trachomatis Serovar LGV-L2 C-terminal 6xhis-tagged ClpP1 expressed in Escherichia coli assessed as induction of casein degradation at 0.1 to 1 uM using FITC-labelled casein as substrate pretreated with enzyme for 30 mins followed by substrate addition and measured every 3 mins for 3 hrs in absence chaperone by fluorescence based tecan-plate reader assay. The method, boiled down:
as §1

Series [8] relates to Chlamydia trachomatis. Put plainly: Anti-chlamydial activity against Chlamydia trachomatis Serovar LGV-L2 infected in Hep2 cells assessed as reduction in chlamydial infectivity by measuring decrease in inclusion forming units at 50 ug/ml treated at 8 hrs post-infection and 24 hrs later re-infecting fresh Hep2 cells monolayer with infected cells and measured at 24 hrs post re-infection by immunofluorescence staining based microscopy analysis. The series is classed as functional, organism-based. The method, boiled down:
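HEp-2 cells in DMEM with 10% FBS, infected with C. trachomatis L2 at MOI 1. Compounds added 8 hpi in triplicate; DMSO stocks at 50 mg/mL. At 24 hpi lysates collected in sucrose storage medium, frozen at −80 °C, and used to infect fresh HEp-2 monolayers in 10-fold dilutions. After 24 h, stained with goat anti-MOMP and Alexa488 secondary. Inclusions counted in 15 fields at 20x; IFU = mean count per field corrected for dilution.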

For series [9], the system named is Staphylococcus aureus. Put plainly: Antibacterial activity against methicillin-resistant Staphylococcus aureus ATCC 43300 assessed as bacterial growth inhibition at 32 ug/ml measured after 16 hrs by broth microdilution method. The series is classed as functional, organism-based.
The nature of series [10]: Toxicity in Drosophila melanogaster assessed as survival rate at 0.25 to 1 mM. The conditions noted are these: 1000 µM. The method, boiled down: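 Drosophila SMART assay using third-instar larvae (72 ± 4 h) from ST and HB crosses. Larvae exposed in hydrated instant mashed-potato medium at 0.25, 0.5 and 1.0 mM final. Vehicle control: water with 1% Tween-80 and 3% ethanol. Survival of treated groups compared statistically with the vehicle control.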

For series [11], the system named is Staphylococcus aureus. Description: Antibacterial activity against Staphylococcus aureus JE2 assessed as bacterial growth inhibition at 32 ug/ml measured after 16 hrs by broth microdilution method. It counts as functional, organism-based. The method, boiled down: as §2
For series [12], the system named is Chlamydia trachomatis. Description: Activation of recombinant Chlamydia trachomatis Serovar LGV-L2 C-terminal 6xhis-tagged ClpP1/ClpP2 dimer expressed in Escherichia coli assessed as induction of casein degradation at 0.1 to 1 uM using FITC-labelled casein as substrate pretreated with enzyme for 30 mins followed by substrate addition and measured every 3 mins for 3 hrs in absence of AAA+ chaperone by fluorescence based tecan-plate reader assay. The essentials:
as §1

Calls of active or inactive are those of the source. The calls are words filed in the database; no cut-off is given here.

For the compound `CC(C)(C(=O)NCCCc1ccccc1)S(=O)(=O)c1ccc(C(F)(F)F)cc1`, the Activity result with HeLa 229 is “Toxic”; in series [1], “Active”; in [5], “Non-Toxic”; in series [10], “Non-Toxic”. The inhibition entry with Pseudomonas aeruginosa, in the series on Klebsiella pneumoniae, in the series with Cryptococcus neoformans, in the series on Candida albicans, with Staphylococcus aureus [9] and in the series with Staphylococcus aureus [11] was “inactive” each time. Moreover, the inhibition result in the series on Chlamydia trachomatis [2] and in the series with Chlamydia trachomatis [8] was “Active” each time. The outcome in the series with Chlamydia trachomatis [3], with Chlamydia trachomatis [7] and in the series with Chlamydia trachomatis [12] was Active. The outcome in the series with Escherichia coli and with Staphylococcus aureus [4] was inactive. Also, the t1/2 in series [6] amounted to 6.13 min.

As for `CC(C)(C(=O)N1CCN(Cc2ccc(Cl)cc2)CC1)S(=O)(=O)c1ccc(C(F)(F)F)cn1`, the Activity entry is on record as “Non-Toxic” with HeLa 229, “Not Active” in [1], “Non-Toxic” in series [5] and “Non-Toxic” in series [10]. Further, the inhibition entry in the series on Pseudomonas aeruginosa, in the series with Klebsiella pneumoniae, in the series on Cryptococcus neoformans, in the series with Candida albicans, in the series on Staphylococcus aureus [9] and in the series on Staphylococcus aureus [11] was “inactive” in each case. The inhibition result in the series with Chlamydia trachomatis [2] and in the series with Chlamydia trachomatis [8] was “Active” each time. The outcome in the series on Chlamydia trachomatis [3], in the series with Escherichia coli, in the series on Staphylococcus aureus [4], in the series with Chlamydia trachomatis [7] and in the series on Chlamydia trachomatis [12] was inactive. The t1/2 in [6] is less than 2 min.

The values above are taken from ChEMBL document CHEMBL4342502, “Synthesis and Antichlamydial Activity of Molecules Based on Dysregulators of Cylindrical Proteases” (J Med Chem, 2020).
